One data set has as its target Cytochrome P450 2E1 (Homo sapiens, UniProt P05181). The experiment in a line: Inhibition of CYP2E1 in human liver microsomes in presence of NADPH by LC-MS/MS analysis. The format is ADME. Put shortly:
(§1)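 Pooled human liver microsomes. IC50 determined from isoform-specific marker activities for CYP1A2, 2A6, 2B6, 2C8, 2C9, 2C19 (mephenytoin hydroxylation) and 2E1.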

The nature of data set [1]: Ratio of drug uptake in Wistar rat brain to plasma at 10 mg/kg, po by LC-MS/MS analysis. Format: ADME, organism-based. The settings on record: read-out: BPR.
The target of data set [2] is T1, Cytochrome P450 2B6 (Homo sapiens, UniProt P20813). Put plainly: Inhibition of CYP2B6 in human liver microsomes in presence of NADPH by LC-MS/MS analysis. Format: ADME. The procedure, abridged:
as §1

For data set [3], the target named is 5-hydroxytryptamine receptor 7 (Rattus norvegicus) (UniProt P32305). The experiment in a line: Binding affinity to recombinant rat 5-HT7 receptor expressed in CHOK1 cells assessed as inhibition of 5-HT stimulated cAMP accumulation after 4 hrs by luciferase reporter gene assay. The format is cell-based. In general terms: Changes in cAMP serve as a functional read-out for many G protein-coupled receptors.
Sequence of 5-hydroxytryptamine receptor 7 (Rattus norvegicus) (P32305 whole entry): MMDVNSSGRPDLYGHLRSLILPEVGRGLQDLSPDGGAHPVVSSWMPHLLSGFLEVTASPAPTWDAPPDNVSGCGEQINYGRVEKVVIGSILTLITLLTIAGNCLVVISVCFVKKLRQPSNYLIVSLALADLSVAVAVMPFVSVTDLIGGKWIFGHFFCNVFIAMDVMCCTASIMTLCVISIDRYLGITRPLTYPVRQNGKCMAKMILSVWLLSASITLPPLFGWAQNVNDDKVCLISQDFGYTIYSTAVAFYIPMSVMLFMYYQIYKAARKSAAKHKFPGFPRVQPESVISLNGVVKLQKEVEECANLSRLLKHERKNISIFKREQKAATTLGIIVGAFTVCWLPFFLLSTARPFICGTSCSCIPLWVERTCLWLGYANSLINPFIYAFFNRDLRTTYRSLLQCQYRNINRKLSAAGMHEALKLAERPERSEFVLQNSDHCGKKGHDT

The next data set deals with D(3) dopamine receptor (Rattus norvegicus, UniProt P19020). Put plainly: Displacement of [3H] 7-OH DPAT from recombinant rat dopamine D3 receptor expressed in CHO cells after 60 mins. Format: cell-based. (In general: Loss of bound radioactivity is the signal in a displacement assay; it reports binding, not function.)
Sequence of D(3) dopamine receptor (P19020 whole entry): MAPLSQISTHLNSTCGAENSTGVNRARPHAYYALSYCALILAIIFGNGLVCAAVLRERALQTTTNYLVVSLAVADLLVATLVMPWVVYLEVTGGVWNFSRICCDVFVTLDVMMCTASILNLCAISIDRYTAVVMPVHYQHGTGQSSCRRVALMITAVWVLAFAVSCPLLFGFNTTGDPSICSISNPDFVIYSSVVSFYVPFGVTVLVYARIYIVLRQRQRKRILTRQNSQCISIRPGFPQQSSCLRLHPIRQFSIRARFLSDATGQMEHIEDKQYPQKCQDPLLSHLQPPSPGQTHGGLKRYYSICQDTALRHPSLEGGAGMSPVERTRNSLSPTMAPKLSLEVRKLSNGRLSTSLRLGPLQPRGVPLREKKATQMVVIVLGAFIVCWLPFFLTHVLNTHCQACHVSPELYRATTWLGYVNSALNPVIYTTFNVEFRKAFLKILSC
Data set [4] is described as follows: AUC (0 to t) in Wistar rat at 10 mg/kg, po by LC-MS/MS analysis. Format: ADME, organism-based. Conditions: Wistar, in vivo.
Data set [5] is described as follows: Protein binding in human plasma at 1 uM after 6 hrs by LC-MS/MS based rapid equilibrium dialysis method. Format: ADME, cell-free. Conditions: read-out: PPB (converted). Put shortly: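 Plasma protein binding in rat, dog and human plasma determined by equilibrium dialysis.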
(Equilibrium dialysis compares concentrations on both sides of a semipermeable membrane.)

The target of a further data set is Cytochrome P450 1A2 (Homo sapiens, UniProt P05177). Put plainly: Inhibition of CYP1A2 in human liver microsomes in presence of NADPH by LC-MS/MS analysis. Format: ADME. Put shortly:
as §1

The test system of data set [6] is Rattus norvegicus. Put plainly: Effect on basal level of acetylcholine in Wistar rat ventral hippocampus at 1 to 3 mg/kg, po after 6 hrs by LC-MS/MS based microdialysis method. Conditions: in vivo. Format: ADME, organism-based. Put shortly:
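Male Wistar rats (240−300 g) fitted under isoflurane with a ventral hippocampal guide cannula (AP −5.2, ML +5.0, DV −3.8 mm from bregma). Probe (4 mm membrane) inserted 16 h before study. Perfusion with aCSF pH 7.2 at 1.5 μL/min, 2 h stabilization, five basal 20-min samples. Test agent given p.o.; donepezil and memantine (1 mg/kg s.c. each) given 30 min later in combination arms. Dialysates collected 6 h (4 h for combination), acetylcholine measured by LC-MS/MS, expressed as % of mean basal.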

The target in data set [7] is T2, Cytochrome P450 3A4 (Homo sapiens, UniProt P08684). Put plainly: Inhibition of CYP3A4 in human liver microsomes using testosterone as substrate in presence of NADPH by LC-MS/MS analysis. The format is ADME. The procedure, abridged: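 CYP3A4 inhibition in human liver microsomes using testosterone hydroxylation as the probe reaction; IC50 determined.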
T2 sequence (P08684 whole entry): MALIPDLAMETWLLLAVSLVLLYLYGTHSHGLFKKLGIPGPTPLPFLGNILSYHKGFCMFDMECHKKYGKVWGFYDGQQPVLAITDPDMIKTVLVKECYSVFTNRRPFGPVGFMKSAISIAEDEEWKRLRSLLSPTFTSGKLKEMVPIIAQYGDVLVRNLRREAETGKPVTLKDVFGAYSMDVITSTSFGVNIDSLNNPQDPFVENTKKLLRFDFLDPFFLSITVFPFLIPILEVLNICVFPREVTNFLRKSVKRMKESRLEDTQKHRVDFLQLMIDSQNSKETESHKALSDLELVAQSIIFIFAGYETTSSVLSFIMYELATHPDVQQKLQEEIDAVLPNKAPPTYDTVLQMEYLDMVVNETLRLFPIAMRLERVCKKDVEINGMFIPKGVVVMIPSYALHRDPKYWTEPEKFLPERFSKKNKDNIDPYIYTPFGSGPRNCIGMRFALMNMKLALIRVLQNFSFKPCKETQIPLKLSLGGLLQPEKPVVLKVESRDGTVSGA
Data set [8] can be described thus: Terminal half life in Beagle dog at 10 mg/kg, po. The format is ADME, organism-based, Canis lupus familiaris. Conditions: in vivo, read-out: beta t1/2 (converted). The procedure, abridged:
(§2)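 Beagle dogs received 10 mg/kg p.o. and 3 mg/kg i.v. in a pharmacokinetic study. From plasma exposure the authors derived AUC0-t, terminal half-life, intravenous clearance, volume of distribution and absolute oral bioavailability.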

Data set [9] is described as follows: Clearance in Wistar rat at 10 mg/kg, iv by LC-MS/MS analysis. Conditions: in vivo. The format is ADME, organism-based.
Data set [10] in a line: Apparent volume of distribution in Wistar rat at 10 mg/kg, iv by LC-MS/MS analysis. The format is ADME, organism-based. The settings on record: in vivo, read-out: Vz.
Data set [11] in a line: Clearance in Beagle dog at 3 mg/kg, iv. The format is ADME, organism-based, Canis lupus familiaris. Conditions: in vivo.
Data set [12] addresses 5-hydroxytryptamine receptor 4 (Homo sapiens) (UniProt Q13639). Put plainly: Displacement of [3H]-GR113808 from recombinant human 5-HT4B receptor expressed in Chem1 cell membranes after 120 mins by microbeta scintillation counting analysis.
Data set [13] deals with Rattus norvegicus. Put plainly: Cognitive enhancing effect in contextual fear conditioning rat model assessed as reversal of scopolamine-induced emotional memory deficits at 1 to 10 mg/kg, po administered for 1 hr followed by scopolamine challenge for 120 mins. The format is functional, organism-based.
Data set [14] deals with T2, Cytochrome P450 3A4. The experiment in a line: Induction of CYP3A4 activity in human hepatocytes at 0.01 to 1 uM preincubated for 3 days followed by substrate addition measured after 30 mins. Format: ADME, cell-based. The settings on record: 0.5 h. Put shortly: (§3)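 Plateable human hepatocytes exposed to 0.01, 0.1 and 1.0 μM. CYP1A2, CYP2B6 and CYP3A4 induction read as both mRNA expression and enzyme activity.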

Data set [15] is described as follows: Apparent permeability of the compound in human Caco2 cells at 10 uM measured up to 120 mins by LC-MS/MS analysis. Format: ADME, cell-based. The settings on record: Caco-2. Put shortly: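 Permeability in Caco-2 intestinal epithelial monolayers, measured apical-to-basolateral and basolateral-to-apical; efflux ratio taken as Papp(B-A)/Papp(A-B).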
Data set [16] deals with T1, Cytochrome P450 2B6. The experiment in a line: Induction of CYP2B6 activity in human hepatocytes at 0.01 to 1 uM preincubated for 3 days followed by substrate addition measured after 30 mins. The settings on record: 0.5 h. The format is ADME, cell-based. The procedure, abridged: as §3
Data set [17] can be described thus: Volume of distribution in Beagle dog at 3 mg/kg, iv or at 10 mg/kg, po. Conditions: in vivo. Format: ADME, organism-based, Canis lupus familiaris. The procedure, abridged:
as §2

In data set [18] the test system is Rattus norvegicus. Put plainly: Toxicity in Wistar rat assessed as induction of cholinergic side effects at 1 and 3 mg/kg, po in presence of 1 mg/kg of donepezil and memantine administered sc 30 mins post compound treatment measured after 4 hrs by LC-MS/MS based microdialysis method relative to control. The format is organism-based. The settings on record: in vivo. The procedure, abridged:
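The probe (4 mm membrane) was inserted 16 h before the study and perfused with aCSF (pH 7.2) at 1.5 μL/min, with 2 h stabilization. Five 20-min basal samples were taken before oral compound. Donepezil and memantine (1 mg/kg s.c. each) were given 30 min later. Dialysates were collected for 4 h and acetylcholine measured by LC-MS/MS as % of basal. Comparison was against donepezil+memantine by two-way ANOVA.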

Another data set has as its target Cytochrome P450 2D6 (Homo sapiens, UniProt P10635). Put plainly: Inhibition of CYP2D6 in human liver microsomes in presence of NADPH by LC-MS/MS analysis.
Data set [19] addresses T3, 5-hydroxytryptamine receptor 2C (Homo sapiens) (UniProt P28335).
T3 sequence (whole entry): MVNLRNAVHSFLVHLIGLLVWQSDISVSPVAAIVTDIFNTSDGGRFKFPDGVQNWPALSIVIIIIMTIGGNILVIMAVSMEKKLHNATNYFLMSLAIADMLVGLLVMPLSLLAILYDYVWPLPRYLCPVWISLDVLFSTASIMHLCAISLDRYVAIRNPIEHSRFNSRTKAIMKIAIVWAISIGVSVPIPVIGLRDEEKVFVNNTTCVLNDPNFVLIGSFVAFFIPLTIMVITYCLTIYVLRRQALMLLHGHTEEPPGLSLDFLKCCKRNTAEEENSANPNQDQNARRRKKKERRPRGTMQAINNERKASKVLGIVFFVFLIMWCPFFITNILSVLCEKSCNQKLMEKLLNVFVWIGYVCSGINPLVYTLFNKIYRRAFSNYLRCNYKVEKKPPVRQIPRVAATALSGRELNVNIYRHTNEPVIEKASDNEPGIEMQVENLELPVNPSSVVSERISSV
Put plainly: Displacement of [3H]-Mesulergine from recombinant human 5-HT2C receptor expressed in HEK293 cell membranes after 180 mins by microbeta scintillation counting analysis.

Calls of active or inactive are those of the source. The rule behind the calls is not given here. Some results are limits rather than exact numbers.

The record followed here is ChEMBL document CHEMBL4007422 (J Med Chem, 2017).

T1 sequence (P20813 whole entry): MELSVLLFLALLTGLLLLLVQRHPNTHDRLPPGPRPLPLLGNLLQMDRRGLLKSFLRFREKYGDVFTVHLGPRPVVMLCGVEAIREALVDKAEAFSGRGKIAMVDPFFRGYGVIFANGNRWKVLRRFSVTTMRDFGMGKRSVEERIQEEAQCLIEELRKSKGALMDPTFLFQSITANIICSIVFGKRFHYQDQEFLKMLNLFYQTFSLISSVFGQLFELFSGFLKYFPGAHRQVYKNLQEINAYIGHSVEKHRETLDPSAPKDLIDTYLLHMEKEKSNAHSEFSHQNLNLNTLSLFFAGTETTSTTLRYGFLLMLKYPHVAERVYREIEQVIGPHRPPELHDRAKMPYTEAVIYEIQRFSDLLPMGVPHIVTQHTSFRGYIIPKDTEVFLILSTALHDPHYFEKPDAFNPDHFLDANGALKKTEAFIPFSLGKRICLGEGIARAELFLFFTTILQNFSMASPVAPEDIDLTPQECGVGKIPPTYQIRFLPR
Sequence of Cytochrome P450 2E1 (P05181 whole entry, canonical isoform): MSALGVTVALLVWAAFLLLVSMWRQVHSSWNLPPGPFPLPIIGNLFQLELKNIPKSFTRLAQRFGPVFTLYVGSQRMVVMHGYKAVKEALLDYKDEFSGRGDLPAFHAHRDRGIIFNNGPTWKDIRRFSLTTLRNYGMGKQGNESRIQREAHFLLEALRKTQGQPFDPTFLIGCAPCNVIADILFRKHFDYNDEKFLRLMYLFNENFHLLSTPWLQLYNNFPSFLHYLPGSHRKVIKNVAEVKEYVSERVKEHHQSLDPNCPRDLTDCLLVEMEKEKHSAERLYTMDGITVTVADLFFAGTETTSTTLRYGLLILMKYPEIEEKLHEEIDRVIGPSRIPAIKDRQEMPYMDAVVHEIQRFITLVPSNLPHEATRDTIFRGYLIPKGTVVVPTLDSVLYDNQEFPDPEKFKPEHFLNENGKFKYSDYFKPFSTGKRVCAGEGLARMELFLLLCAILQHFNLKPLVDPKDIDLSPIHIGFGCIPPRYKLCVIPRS
Sequence of Cytochrome P450 2D6 (P10635 whole entry): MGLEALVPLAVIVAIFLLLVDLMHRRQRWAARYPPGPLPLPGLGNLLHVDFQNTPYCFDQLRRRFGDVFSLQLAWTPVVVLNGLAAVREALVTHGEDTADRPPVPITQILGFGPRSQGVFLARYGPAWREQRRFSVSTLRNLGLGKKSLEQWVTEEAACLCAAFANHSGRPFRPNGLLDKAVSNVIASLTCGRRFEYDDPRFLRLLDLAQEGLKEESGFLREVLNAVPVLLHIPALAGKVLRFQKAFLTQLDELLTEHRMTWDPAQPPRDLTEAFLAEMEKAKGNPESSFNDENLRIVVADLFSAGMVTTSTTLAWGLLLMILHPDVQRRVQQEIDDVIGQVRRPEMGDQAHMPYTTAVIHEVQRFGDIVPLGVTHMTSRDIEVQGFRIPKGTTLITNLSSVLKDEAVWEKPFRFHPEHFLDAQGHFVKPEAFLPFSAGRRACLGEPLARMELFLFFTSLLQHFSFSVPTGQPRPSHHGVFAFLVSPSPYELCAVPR
Sequence of Cytochrome P450 1A2 (P05177 whole entry): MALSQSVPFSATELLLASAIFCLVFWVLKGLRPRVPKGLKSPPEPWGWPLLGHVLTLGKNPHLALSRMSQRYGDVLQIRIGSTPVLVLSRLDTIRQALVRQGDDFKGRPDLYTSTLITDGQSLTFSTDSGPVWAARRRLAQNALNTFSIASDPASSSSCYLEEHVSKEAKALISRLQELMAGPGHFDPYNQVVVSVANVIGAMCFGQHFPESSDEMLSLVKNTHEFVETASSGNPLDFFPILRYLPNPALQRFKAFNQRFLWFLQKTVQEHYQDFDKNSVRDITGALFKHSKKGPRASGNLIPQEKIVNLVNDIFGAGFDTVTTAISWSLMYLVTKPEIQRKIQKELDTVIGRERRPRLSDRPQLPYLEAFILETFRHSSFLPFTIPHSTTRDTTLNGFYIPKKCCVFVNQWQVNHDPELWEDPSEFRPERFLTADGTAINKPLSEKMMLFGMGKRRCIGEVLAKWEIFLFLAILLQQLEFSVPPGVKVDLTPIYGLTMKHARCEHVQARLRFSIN
Sequence of 5-hydroxytryptamine receptor 4 (Homo sapiens) (Q13639 whole entry): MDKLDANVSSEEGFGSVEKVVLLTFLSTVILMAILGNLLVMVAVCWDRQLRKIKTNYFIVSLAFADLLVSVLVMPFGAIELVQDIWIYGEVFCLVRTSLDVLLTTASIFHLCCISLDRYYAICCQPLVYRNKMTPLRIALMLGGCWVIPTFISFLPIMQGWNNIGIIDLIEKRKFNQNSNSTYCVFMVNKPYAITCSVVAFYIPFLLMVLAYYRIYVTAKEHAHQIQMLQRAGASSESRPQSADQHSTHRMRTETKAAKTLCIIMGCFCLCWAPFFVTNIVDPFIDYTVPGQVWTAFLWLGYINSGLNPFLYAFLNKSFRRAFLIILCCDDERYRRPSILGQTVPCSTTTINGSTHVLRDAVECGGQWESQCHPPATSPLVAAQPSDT

Take `COc1ccc2c(c1)c(CN1CCN(C)CC1)cn2S(=O)(=O)c1ccccc1Br.CS(=O)(=O)O.O`: the IC50 – broadly, the midpoint of a concentration-inhibition curve – is greater than 10 µM on Cytochrome P450 2E1; greater than 10 µM on Cytochrome P450 2B6 [2]; greater than 10 µM on Cytochrome P450 1A2; 2.64 µM at Cytochrome P450 3A4 [7]; 13.2 µM at Cytochrome P450 2D6. In addition, the Kp in data set [1] amounted to 1.48. Also, the result in data set [3], in data set [12] and in [19] was inactive. The Ki – broadly, the equilibrium dissociation constant of an inhibitor or competing ligand from its target – on D(3) dopamine receptor came out at 0.616 µM. The AUC(0-t) (as a rule, exposure summed from dosing to a finite time, without extrapolation to infinity) in data set [4] came out at 784 ng·h/mL. In addition, the fraction unbound at 6 h, 1 µM in data set [5] was 0.02. Also, the Activity entry with Rattus norvegicus [6] is given as “Non-Toxic”; at Cytochrome P450 3A4 [14], “Not Active”; at Cytochrome P450 2B6 [16], “Not Active”; in the data set on Rattus norvegicus [18] it was “Non-Toxic”. Further, in data set [8], the half-life is 3.5 h. Also, the results for the clearance in [9] and in data set [11] were 53 mL/min/kg and 46.4 mL/min/kg, respectively. The Vd in [10] was 4.41 L/kg; in data set [17], 7.5 L/kg. Besides, the outcome in the data set with Rattus norvegicus [13] was Active. Besides, the Papp – broadly, the rate of passage across a membrane or cell layer, normalised by area and donor concentration – at 2 h, 10 µM in [15] is 19.6 ×10⁻⁶ cm/s.
